Bioassay records as filed in PubChem BioAssay.
SR-BI DiI-HDL act = activators of SR-BI mediated HDL lipid uptake | CHO ldlA[mSR-BI] cells, DiI-HDL uptake fluorescence, 3 h; 100 = double the neutral-control signal | activation, % at 12.5 µM | actives 0.096% (n = 320,000);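 active means mean replicate activation of at least 60% and every replicate at or above 60%; inconclusive means mean or all-replicate condition met, but not both; inactive means mean below 60% and not all replicates reaching 60%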;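 further: 0% = median plate neutral-control signal and 100% = twice that signal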
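Material – SR-BI-overexpressing, LDLR-lacking CHO cells · Medium – BSA-supplemented, HEPES-buffered Ham's F12, pH 7.4 · Doses – single concentration · Times – compound with DiI-HDL co-incubation, 3 h at 37 °C · Measured by – bottom-read fluorescence, 550/595 nm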
DYRK1A inh = blocks rat Dyrk1A kinase activity; AID 504441; inhibition, % at 12.5 µM; ADP-Glo luminescence, NFATc1 peptide; actives 0.43% (n = 310,000);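 further: plate controls were vehicle with enzyme for no effect and no enzyme for full effect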
NSD2 inh = blocks human histone methyltransferase NSD2; O96028; NSD2 peptide methylation, AlphaScreen, 120 min; inhibition, % at 12.5 µM; actives 0.54% (n = 310,000); AID 743445
CDK5 inh = inhibitors of human CDK5/p35 kinase. Q00535+Q15078. Recombinant CDK5/p35, ADP-Glo luminescence, 60 min. inhibition, % at 10 µM. actives 0.01% (n = 330,000). AID 488839;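 active means highest replicate inhibition of at least 50% and at least 75% of replicates reaching 50%; inconclusive means only one of the two criteria met; inactive means both criteria failed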;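 further: plate controls were DMSO neutral control for no effect and GW8510 at 10 µM for full effect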
dFosB act = enhances mouse delta FosB homodimer DNA binding | P13346 | purified delta FosB, TAMRA-CDK5 oligo fluorescence polarization; percent of positive-control signal above neutral wells | activation, % at 25 µM | actives 0.99% (n = 340,000);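 active means mean activation above about 17%, with every replicate also reaching it, limit read from the data, passing the limit was not always enough; inconclusive means only one of the two conditions met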
Target sequence (P13346 whole entry, looked up): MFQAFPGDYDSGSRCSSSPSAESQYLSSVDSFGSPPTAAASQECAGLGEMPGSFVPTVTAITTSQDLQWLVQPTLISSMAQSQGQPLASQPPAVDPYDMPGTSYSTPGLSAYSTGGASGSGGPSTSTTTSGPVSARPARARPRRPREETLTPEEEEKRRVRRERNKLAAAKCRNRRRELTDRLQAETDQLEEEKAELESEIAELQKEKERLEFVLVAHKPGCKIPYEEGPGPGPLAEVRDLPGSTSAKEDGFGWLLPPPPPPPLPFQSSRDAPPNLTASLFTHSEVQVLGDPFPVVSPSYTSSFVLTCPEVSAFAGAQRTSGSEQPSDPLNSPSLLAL
SR-BI HDL uptake = blocks mouse SR-BI lipid uptake from DiI-HDL. Q61009. ldlA[mSR-BI] CHO cells, DiI-HDL uptake fluorescence, 3 h. inhibition, % at 12.5 µM. actives 0.96% (n = 320,000). AID 488896;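 active means mean replicate inhibition of at least 70% and a set share of replicates each scoring 70 or more; inconclusive means meets just one of the two criteria; inactive means fails both criteria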;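 further: 0% = median of neutral control wells and 100% = median of positive control wells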
An asterisk follows results filed as active; ? = inconclusive; . = not tested or not shown. An excerpt weighted towards active compounds, which were near 2.5% of everything screened. Unless noted, no stated cut-off is given here; in the data, active means inhibition above about 50%; inactive means the rest.

SMILES | SR-BI DiI-HDL act | DYRK1A inh | NSD2 inh | CDK5 inh | dFosB act | SR-BI HDL uptake
O=C(N/N=C/c1cccc([N+](=O)[O-])c1)c1ccc(COc2ccccc2-c2ccccc2)cc1 | -74.2 | 1.7 | -2.1 | 0.1 | -8.4 | 74.2*
CCc1ccc(C2NC(=S)NC3=C2C(=O)N(c2ccccc2OC)C(c2ccc(CC)cc2)N3)cc1 (centres undefined) | -5.2 | -2.1 | -0.4 | 1.6 | 100.5* | 5.2
Cc1ccc(SCC(=O)OC(C)C(=O)Nc2ccc(S(N)(=O)=O)cc2)cc1C (centres undefined) | 47.7 | -1.9 | -6.8 | -1.0 | 1.1 | -47.7
O=C(c1cccs1)N1N=C(c2ccccc2)CC1c1ccccc1O (centres undefined) | -5.5 | -2.1 | -1.4 | 0.8 | 30.8* | 5.5
CSc1nnc(-c2ccccc2)c(-c2ccccc2)n1 | 3.6 | 6.9 | -0.9 | 3.5 | -2.1 | -3.6
CCCCCC(=O)Nc1nc(C)c(-c2csc(Nc3ccc(Cl)cc3)n2)s1 | -96.4 | 4.7 | . | 0.1 | -7.2 | 96.4*
CCCN1CCN(CCCNC(=S)Nc2ccc3nc(N4CCN(CC)CC4)cc(C)c3c2)CC1 | . | -8.9 | . | -1.4 | 8.1 | .
O=C(COC(=O)CNC(=O)c1ccc(Cl)cc1Cl)NCc1ccco1 | 89.0* | -4.1 | -5.7 | 1.1 | -0.5 | -89.0
CC1CCN(C(=O)C(C)Sc2nc(-c3ccccc3)cc(C(F)(F)F)n2)CC1 (centres undefined) | -86.9 | 3.2 | -8.0 | -0.7 | 0.4 | 86.9*
CC#CCN(Cc1ccco1)C(=O)C1CCC(=O)N(CCc2cccc(F)c2)C1 (centres undefined) | . | . | -1.4 | . | . | .
Cn1c(=O)[nH]c(=O)c2c1nc(N1CCN(c3ccccc3)CC1)n2CCSc1ncccn1 | 71.4* | 3.5 | . | 0.2 | -10.4 | -71.4
COc1ccc2nc3oc(C(=O)NCc4cccs4)cc3cc2c1 | 10.5 | -1.7 | -4.5 | -1.6 | 59.8* | -10.5
COc1ccc(-c2nn(-c3ccccc3)cc2/C=N/Nc2ccc3ccccc3n2)cc1OC | -33.1 | -5.8 | -2.3 | 0.6 | 5.4 | 33.1
O=C(O)CN1C(=O)/C(=C/c2ccc(N3CCCCC3)o2)SC1=S | . | 7.2 | . | 6.9 | 85.5* | .
CCOc1ccc(-c2ccc(SCC(=O)Nc3nnc(CC)s3)nn2)cc1 | 16.2 | 13.5 | 0.3 | 2.6 | -3.7 | -16.2
O=C(NCCO)C(=O)Nc1cc2c3c(c1)CCN3C(=O)CC2 | 5.1 | 9.4 | -2.1 | -1.6 | -1.0 | -5.1
Cc1ccc(NC(=O)c2ccccc2OCC(=O)c2ccccc2)cc1 | -78.1 | -4.9 | 0.1 | 0.3 | -4.8 | 78.1*
Cc1ccc(C(=O)Nc2cccc(C(=O)N/N=C/c3ccc(F)cc3)c2)cc1 | -75.9 | -9.3 | 20.8 | 0.4 | -1.2 | 75.9*
COc1ccc(CCNC(=O)COc2ccc3c(C)cc(=O)oc3c2)cc1OC | . | -1.1 | -3.7 | -1.3 | -2.3 | .
CN1C2C=CC(=O)C1C1C(=O)N(c3ccccc3)C(=O)C12 (centres undefined) | . | . | 3.9 | . | . | .
CCOC(=O)c1c(NC(C)=O)sc2c(OCC(O)CN(CC)CC)c(Br)ccc12 (centres undefined) | -82.7 | -1.2 | 12.0 | -1.2 | -27.0 | 82.7*
CCOc1ccc(-c2ccc(SC)nn2)cc1 | -8.9 | 55.7* | -5.2 | 33.1 | -1.4 | 8.9
COc1ccc(-c2nc(CN3CCN(C(=O)c4ccco4)CC3)c(C)o2)c(OC)c1C | -12.8 | -3.9 | . | -0.1 | -7.9 | 12.8
O=C(Nc1ccc(N2CCCC2)cc1)c1cccc(F)c1 | -36.3 | 2.4 | -1.5 | 0.3 | 19.0* | 36.3
C/C(=C\C(=O)c1ccc(Br)cc1)NNC(=O)c1ccccc1 | -86.1 | -9.9 | 1.0 | -0.3 | -5.5 | 86.1*
SMILES | SR-BI DiI-HDL act | DYRK1A inh | NSD2 inh | CDK5 inh | dFosB act | SR-BI HDL uptake
COc1cccc(-c2c(-c3cc(OC)cc(OC)c3)n(C)c3ccc(-c4ccc(OC)nc4)cc23)c1 | -25.1 | -4.4 | . | 0.1 | -3.0 | 25.1
CC1(C)C(=O)OC(c2c(F)c(F)c(F)c(F)c2F)C2(CCCCC2)C1=O (centres undefined) | -77.0 | 1.1 | -0.6 | -0.8 | 3.8 | 77.0*
CCC(CC)NC(=O)CON=C1c2ccccc2-c2ccccc21 | -72.4 | 3.7 | -1.6 | 1.4 | -3.8 | 72.4*
CCNC(=O)C1CCCN(C(=O)c2ccc(C)c(F)c2)CC1 (centres undefined) | . | . | -1.0 | . | . | .
CCOC(=O)c1c(-c2ccccc2)csc1NC(=O)/C(C#N)=C\c1ccc(O)c(OC)c1 | -84.6 | -1.0 | 1.0 | -0.4 | -4.7 | 84.6*
O=C(c1ccco1)N1CCN(Cc2cn[nH]c2-c2cccc3ccccc23)CC1 | . | -2.5 | -2.5 | -2.4 | -3.9 | .
CCN1CCC(O)(/C=C/c2ccc(C(C)C)cc2)C(C(=O)/C=C/c2ccc(C(C)C)cc2)C1 (centres undefined) | -26.3 | . | 8.0 | -0.2 | 53.9* | 26.3
COc1ccc(CCNC(=O)C2CCN(S(=O)(=O)c3ccc4c(c3)oc(=O)n4C)CC2)cc1OC | -1.1 | -3.9 | 0.5 | 1.2 | -1.8 | 1.1
C=CCc1cccc(/C=N/NC(=O)c2ccc3nc[nH]c3c2)c1O | -72.2 | -6.1 | -5.4 | -2.5 | 19.4* | ?
COC(=O)c1c(NC(=O)C2COc3ccccc3O2)sc2c1CCN(C(C)=O)C2 (centres undefined) | -52.8 | 9.1 | -0.3 | -1.2 | -15.5 | 52.8
CC(C)/C=C1\CC/C(=C\c2ccc(N(C)C)cc2)C1=O | 20.2 | 2.0 | -0.7 | 0.6 | -0.3 | -20.2
COCC1CCN(C(=O)C2CCC(=O)N(CCc3cccc(F)c3)C2)CC1 (centres undefined) | 28.5 | -4.5 | 5.9 | 0.4 | -11.8 | -28.5
O=C(Cc1nnc(NC(=O)c2ccccc2)s1)N/N=C/c1cccc(O)c1 | -46.4 | 0.0 | 0.6 | -1.0 | 0.8 | 46.4
Cc1ccc(NC(=O)N2CCCC2C(=O)Nc2c(C)cc(C)cc2C)cc1 (centres undefined) | . | -4.0 | 21.3 | -0.8 | -8.1 | .
CC1Oc2ccccc2N(CC(=O)N(Cc2ccccc2)Cc2ccccn2)C1=O (centres undefined) | 4.9 | 4.5 | 19.5 | -1.0 | -0.9 | -4.9
CN(CC(=O)NCCCN1CCOCC1)S(=O)(=O)c1ccc(Br)cc1 | -77.9 | 4.8 | 0.4 | 0.6 | 0.4 | 77.9*
CCn1c(C)c(C)c2cc(C(=O)Nc3cccc(Cl)c3)ccc21 | -101.5 | 5.0 | 0.9 | -0.5 | -1.6 | 101.5*
O=C(CCCN1C(=O)/C(=C/c2cccs2)SC1=S)NNC(=O)c1ccccc1O | -103.7 | 1.5 | 0.2 | -0.3 | 6.2 | 103.7*
CN(C(=O)CSc1nnc(CNC(=O)c2ccccc2)o1)c1ccccc1 | . | -0.8 | -2.9 | -4.7 | 2.5 | -37.6
CC(C)C1Oc2ccccc2N(CC(=O)N(Cc2ccccn2)C2CC2)C1=O (centres undefined) | 369.4* | -1.4 | -5.5 | -0.3 | -5.2 | -369.4
COc1ccc(-c2c(-c3cc(OC)cc(OC)c3)n(C)c3ccc(-c4ccc5cc[nH]c5c4)cc23)cc1 | -85.1 | 1.3 | . | 0.4 | -9.1 | 85.1*
Cc1ccc(C)c(NC(=O)/C(C#N)=C/c2cn(CC(=O)NCc3ccco3)c3ccccc23)c1 | -16.5 | -3.1 | -0.4 | -2.3 | -6.8 | 16.5
COc1cc(/C=C2\SC(=S)N(CC(=O)Nc3ccc(O)cc3)C2=O)cc(OC)c1OC | -22.4 | -4.8 | 3.0 | -1.1 | 17.8* | 22.4
COc1ccc(NS(=O)(=O)c2ccc(O)c(NC(=O)c3cc4c(C)nn(-c5ccc(F)cc5)c4s3)c2)cc1 | -76.8 | 2.1 | -0.7 | 0.6 | 1.2 | 76.8*
